Legend:
Type in all cases: cell-based
[1] = molecular target: T1, Peroxisome proliferator-activated receptor gamma (Homo sapiens, UniProt P37231); assay: Transactivation of human PPARgamma expressed in human HEK293 cells after 16 to 20 hrs by dual luciferase beta-galactosidase reporter gene assay
T1 sequence (P37231 whole entry): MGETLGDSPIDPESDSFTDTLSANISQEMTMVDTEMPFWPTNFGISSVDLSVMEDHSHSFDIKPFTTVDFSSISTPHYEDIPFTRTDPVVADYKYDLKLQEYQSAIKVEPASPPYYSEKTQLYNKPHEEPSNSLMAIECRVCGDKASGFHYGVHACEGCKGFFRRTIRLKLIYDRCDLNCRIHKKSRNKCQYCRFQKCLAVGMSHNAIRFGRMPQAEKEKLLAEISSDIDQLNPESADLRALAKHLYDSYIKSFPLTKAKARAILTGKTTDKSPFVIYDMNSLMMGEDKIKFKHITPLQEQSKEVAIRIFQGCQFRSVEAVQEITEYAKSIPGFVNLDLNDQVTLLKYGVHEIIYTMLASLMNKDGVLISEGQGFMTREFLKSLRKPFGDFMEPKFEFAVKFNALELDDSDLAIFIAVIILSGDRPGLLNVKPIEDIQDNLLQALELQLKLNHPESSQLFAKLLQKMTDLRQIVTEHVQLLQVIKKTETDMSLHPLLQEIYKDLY
How it was run: (§1)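 HEK293 cells were grown in DMEM with 5% FBS and antibiotic-antimycotic at 37 °C in 5% CO2. They were co-transfected by calcium phosphate with 50 ng reporter, 20 ng pCMX-β-galactosidase and 15 ng of each receptor plasmid, made up to 150 ng with pGEM carrier. Ligands were added 8 h later and cells harvested about 16–20 h after. Luciferase was normalized to β-galactosidase; means of triplicates.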

[2] = molecular target: T2, Peroxisome proliferator-activated receptor gamma (Homo sapiens) (UniProt P37231); assay: Transactivation of human PPARgamma expressed in human HEK293 cells assessed as concentration required for maximum activity after 16 to 20 hrs by dual luciferase beta-galactosidase reporter gene assay; how it was run: as §1
T2 sequence (whole entry): T1 sequence (P37231 whole entry)

HEK293 = assay: Selectivity ratio of EC50 for human PPARalpha expressed in human HEK293 cells to EC50 for human PPARgamma expressed in human HEK293 cells
[3] = molecular target: PPAR delta/gamma (Homo sapiens) (UniProt P37231+Q03181); assay: Selectivity ratio of EC50 for human PPARdelta expressed in human HEK293 cells to EC50 for human PPARgamma expressed in human HEK293 cells
[4] = molecular target: T3, Peroxisome proliferator-activated receptor alpha (Homo sapiens, UniProt Q07869); assay: Transactivation of human PPARalpha expressed in human HEK293 cells after 16 to 20 hrs by dual luciferase beta-galactosidase reporter gene assay; how it was run: as §1
T3 sequence (Q07869 whole entry): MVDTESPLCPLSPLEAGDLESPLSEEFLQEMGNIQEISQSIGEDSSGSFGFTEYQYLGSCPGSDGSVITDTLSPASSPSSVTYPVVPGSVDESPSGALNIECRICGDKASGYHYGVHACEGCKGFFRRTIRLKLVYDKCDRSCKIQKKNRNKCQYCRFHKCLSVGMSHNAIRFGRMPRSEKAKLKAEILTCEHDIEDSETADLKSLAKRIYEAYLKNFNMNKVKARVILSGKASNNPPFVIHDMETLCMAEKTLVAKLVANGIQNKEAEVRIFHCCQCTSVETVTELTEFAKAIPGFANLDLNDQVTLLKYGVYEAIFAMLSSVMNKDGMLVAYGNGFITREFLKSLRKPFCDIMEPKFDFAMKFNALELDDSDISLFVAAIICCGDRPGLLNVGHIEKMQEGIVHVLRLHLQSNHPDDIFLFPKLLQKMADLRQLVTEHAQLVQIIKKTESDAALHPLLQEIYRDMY

[5] = molecular target: T4, Peroxisome proliferator-activated receptor delta (Homo sapiens, UniProt Q03181); assay: Transactivation of human PPARdelta expressed in human HEK293 cells after 16 to 20 hrs by dual luciferase beta-galactosidase reporter gene assay
T4 sequence (Q03181 whole entry): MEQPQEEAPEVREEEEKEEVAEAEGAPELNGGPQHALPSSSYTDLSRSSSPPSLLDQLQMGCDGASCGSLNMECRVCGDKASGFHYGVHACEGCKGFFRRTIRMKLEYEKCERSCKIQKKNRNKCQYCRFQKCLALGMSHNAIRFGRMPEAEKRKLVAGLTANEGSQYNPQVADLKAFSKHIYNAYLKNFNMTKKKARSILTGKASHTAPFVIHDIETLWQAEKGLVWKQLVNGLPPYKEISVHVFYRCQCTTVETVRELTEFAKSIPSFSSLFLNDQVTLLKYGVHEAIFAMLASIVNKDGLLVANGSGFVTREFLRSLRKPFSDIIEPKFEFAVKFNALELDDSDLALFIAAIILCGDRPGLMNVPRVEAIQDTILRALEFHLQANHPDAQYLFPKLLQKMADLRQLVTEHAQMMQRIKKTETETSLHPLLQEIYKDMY
How it was run: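 HEK293 cells grown in DMEM with 5% FBS and antibiotic-antimycotic at 37 °C, 5% CO₂. Calcium phosphate cotransfection per well of 50 ng reporter, 20 ng pCMX-β-galactosidase, 15 ng receptor expression plasmid, pGEM carrier to 150 ng. Ligands added 8 h post-transfection, cells harvested ~16–20 h later. Luciferase normalised to β-galactosidase; means of triplicates.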

Work on CCCOc1ccc(C[C@H](CC2CCCCC2)C(=O)O)cc1CNC(=O)c1ccc(C23CC4CC(CC(C4)C2)C3)cc1 yielded an EC50 [1] of 22 nM, an Activity [2] of 1 µM and a Ratio EC50 (HEK293) of 240. For the same compound, the Ratio EC50 [3] was 240.

CCCOc1ccc(C[C@@H](CCc2ccccc2)C(=O)O)cc1CNC(=O)c1ccc(C23CC4CC(CC(C4)C2)C3)cc1 gave an EC50 [4] of 1760 nM, an EC50 [1] of 34 nM and an Activity [2] of 1 µM. The Ratio EC50 (HEK293) was 50 and the Ratio EC50 [3] was 50.

In the case of CCCOc1ccc(C[C@H](CC)C(=O)O)cc1CNC(=O)c1ccc(C23CC4CC(CC(C4)C2)C3)cc1, the EC50 [5] is reported as 130 nM.

CCCOc1ccc(C[C@H](CCc2ccccc2)C(=O)O)cc1CNC(=O)c1ccc(C23CC4CC(CC(C4)C2)C3)cc1 was tested, and the EC50 [4] was 770 nM, the EC50 [1] was 9.2 nM and the Activity [2] was 0.05 µM. The Ratio EC50 (HEK293) was 50 and the Ratio EC50 [3] was 50.

With CCCOc1ccc(C[C@@H](CC2CCCCC2)C(=O)O)cc1CNC(=O)c1ccc(C23CC4CC(CC(C4)C2)C3)cc1 the EC50 [1] was 12 nM, the Activity [2] was 1 µM and the Ratio EC50 (HEK293) was 240. The Ratio EC50 [3] was 240.
